Results taken from PMC6606825 (Journal of Ginseng Research, 2018).

Assay: Pharmacokinetics of CK and its metabolite 20
Type: in vivo, healthy Chinese volunteers
Summary of the method: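 Healthy adults given one oral tablet dose fasting (overnight, or 10 h in a crossover food-effect arm); 30 subjects from the 100/200/400 mg groups were pooled with 24 from 200 mg fasting periods. Plasma was stored at −70°C, extracted with MTBE plus internal standards and assayed by LC-MS/MS. Cmax was observed and AUClast calculated by linear trapezoid, each divided by dose. The metabolite/parent ratio was also calculated. Genotyping used Sequenom MassARRAY, and log-transformed values were compared by one-way ANOVA.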

[1] = ABCC4 rs2274406 TT (first line), mean (SD)
[2] = ABCC4 rs2274406 TT (third line), mean (SD)
[3] = ABCG2 rs2054576 AA (first line), mean (SD)
[4] = ABCG2 rs2054576 AA (third line), mean (SD)

CC(C)=CCC[C@](C)(O)[C@H]1CC[C@]2(C)[C@@H]1[C@H](O)C[C@@H]1[C@@]3(C)CC[C@H](O)C(C)(C)[C@@H]3CC[C@]12C [20(S)-PPD, 20(S)-protopanaxadiol]
Ratio 20(S)-PPD/CK AUClast/D (ABCC4 rs1151471 TT, mean (SD)): 2.12 (2.57) %
Ratio 20(S)-PPD/CK Cmax/D (ABCC4 rs1151471 TT, mean (SD)): 0.52 (0.50) %
20(S)-PPD AUClast/D (ABCC4 rs1189437 GG, n = 1): 3.78 (−)
20(S)-PPD Cmax/D (ABCC4 rs1189437 GG, n = 1): 0.11 (−)
Ratio 20(S)-PPD/CK AUClast/D (ABCC4 rs1189437 GG, n = 1): 31.18 (−) %
Ratio 20(S)-PPD/CK Cmax/D (ABCC4 rs1189437 GG, n = 1): 6.05 (−) %
20(S)-PPD AUClast/D (ABCC4 rs1189437 GT, mean (SD)): 1.25 (0.80)
20(S)-PPD Cmax/D (ABCC4 rs1189437 GT, mean (SD)): 0.05 (0.03)
Ratio 20(S)-PPD/CK AUClast/D (ABCC4 rs1189437 GT, mean (SD)): 7.87 (7.32) %
Ratio 20(S)-PPD/CK Cmax/D (ABCC4 rs1189437 GT, mean (SD)): 2.35 (2.55) %
20(S)-PPD AUClast/D (ABCC4 rs1189437 TT, mean (SD)): 0.54 (0.49)
20(S)-PPD Cmax/D (ABCC4 rs1189437 TT, mean (SD)): 0.02 (0.02)
Ratio 20(S)-PPD/CK AUClast/D (ABCC4 rs1189437 TT, mean (SD)): 2.03 (2.50) %
Ratio 20(S)-PPD/CK Cmax/D (ABCC4 rs1189437 TT, mean (SD)): 0.50 (0.49) %
20(S)-PPD AUClast/D (ABCC4 rs1751034 TC, mean (SD)): 1.51 (1.01)
20(S)-PPD Cmax/D (ABCC4 rs1751034 TC, mean (SD)): 0.05 (0.04)
Ratio 20(S)-PPD/CK Cmax/D (ABCC4 rs1751034 TC, mean (SD)): 2.88 (2.68) %
20(S)-PPD AUClast/D (ABCC4 rs1751034 TT, mean (SD)): 0.59 (0.51)
20(S)-PPD Cmax/D (ABCC4 rs1751034 TT, mean (SD)): 0.02 (0.02)
Ratio 20(S)-PPD/CK AUClast/D (ABCC4 rs1751034 TT, mean (SD)): 2.17 (2.45) %
Ratio 20(S)-PPD/CK Cmax/D (ABCC4 rs1751034 TT, mean (SD)): 0.55 (0.50) %
20(S)-PPD AUClast/D (ABCC4 rs2274406 CT, mean (SD)): 0.77 (0.73)
20(S)-PPD Cmax/D (ABCC4 rs2274406 CT, mean (SD)): 0.03 (0.03)
Ratio 20(S)-PPD/CK AUClast/D (ABCC4 rs2274406 CT, mean (SD)): 3.81 (4.77) %
Ratio 20(S)-PPD/CK Cmax/D (ABCC4 rs2274406 CT, mean (SD)): 1.15 (1.88) %
20(S)-PPD AUClast/D [1]: 0.78 (0.55)
20(S)-PPD Cmax/D [1]: 0.03 (0.03)
Ratio 20(S)-PPD/CK AUClast/D [1]: 2.75 (2.87) %
Ratio 20(S)-PPD/CK Cmax/D [1]: 0.63 (0.46) %
20(S)-PPD AUClast/D [2]: 0.97 (1.01)
20(S)-PPD Cmax/D [2]: 0.03 (0.03)
Ratio 20(S)-PPD/CK AUClast/D [2]: 6.34 (9.72) %
Ratio 20(S)-PPD/CK Cmax/D [2]: 1.49 (1.93) %
20(S)-PPD AUClast/D (ABCC4 rs2274407 CA, mean (SD)): 0.70 (0.61)
20(S)-PPD Cmax/D (ABCC4 rs2274407 CA, mean (SD)): 0.03 (0.02)
Ratio 20(S)-PPD/CK AUClast/D (ABCC4 rs2274407 CA, mean (SD)): 3.96 (6.67) %
Ratio 20(S)-PPD/CK Cmax/D (ABCC4 rs2274407 CA, mean (SD)): 1.04 (1.40) %
20(S)-PPD AUClast/D (ABCC4 rs2274407 CC, mean (SD)): 0.87 (0.83)
20(S)-PPD Cmax/D (ABCC4 rs2274407 CC, mean (SD)): 0.03 (0.03)
Ratio 20(S)-PPD/CK AUClast/D (ABCC4 rs2274407 CC, mean (SD)): 4.39 (6.18) %
Ratio 20(S)-PPD/CK Cmax/D (ABCC4 rs2274407 CC, mean (SD)): 1.18 (1.84) %
20(S)-PPD AUClast/D (ABCC4 rs4148546 AA, mean (SD)): 1.01 (0.97)
20(S)-PPD Cmax/D (ABCC4 rs4148546 AA, mean (SD)): 0.03 (0.03)
Ratio 20(S)-PPD/CK AUClast/D (ABCC4 rs4148546 AA, mean (SD)): 6.66 (9.45) %
Ratio 20(S)-PPD/CK Cmax/D (ABCC4 rs4148546 AA, mean (SD)): 1.37 (1.86) %
20(S)-PPD AUClast/D (ABCC4 rs4148546 GA, mean (SD)): 0.87 (0.75)
20(S)-PPD Cmax/D (ABCC4 rs4148546 GA, mean (SD)): 0.03 (0.03)
Ratio 20(S)-PPD/CK AUClast/D (ABCC4 rs4148546 GA, mean (SD)): 4.17 (4.77) %
Ratio 20(S)-PPD/CK Cmax/D (ABCC4 rs4148546 GA, mean (SD)): 1.32 (1.94) %
20(S)-PPD AUClast/D (ABCC4 rs4148546 GG, mean (SD)): 0.47 (0.46)
20(S)-PPD Cmax/D (ABCC4 rs4148546 GG, mean (SD)): 0.02 (0.02)
Ratio 20(S)-PPD/CK AUClast/D (ABCC4 rs4148546 GG, mean (SD)): 1.34 (1.47) %
Ratio 20(S)-PPD/CK Cmax/D (ABCC4 rs4148546 GG, mean (SD)): 0.41 (0.46) %
20(S)-PPD AUClast/D [3]: 0.78 (0.79)
20(S)-PPD Cmax/D [3]: 0.03 (0.03)
Ratio 20(S)-PPD/CK AUClast/D [3]: 4.17 (5.11) %
Ratio 20(S)-PPD/CK Cmax/D [3]: 1.26 (1.98) %
20(S)-PPD AUClast/D [4]: 2.05 (1.51)
20(S)-PPD Cmax/D [4]: 0.06 (0.04)
Ratio 20(S)-PPD/CK AUClast/D [4]: 12.95 (15.83) %
Ratio 20(S)-PPD/CK Cmax/D [4]: 2.56 (3.02) %
20(S)-PPD AUClast/D (ABCG2 rs2054576 GA, mean (SD)): 0.73 (0.53)
20(S)-PPD Cmax/D (ABCG2 rs2054576 GA, mean (SD)): 0.03 (0.02)
Ratio 20(S)-PPD/CK AUClast/D (ABCG2 rs2054576 GA, mean (SD)): 3.30 (5.27) %
Ratio 20(S)-PPD/CK Cmax/D (ABCG2 rs2054576 GA, mean (SD)): 0.83 (1.11) %
20(S)-PPD AUClast/D (ABCG2 rs2231142 GG, mean (SD)): 0.62 (0.53)
20(S)-PPD Cmax/D (ABCG2 rs2231142 GG, mean (SD)): 0.02 (0.02)
Ratio 20(S)-PPD/CK AUClast/D (ABCG2 rs2231142 GG, mean (SD)): 2.95 (3.04) %
Ratio 20(S)-PPD/CK Cmax/D (ABCG2 rs2231142 GG, mean (SD)): 0.78 (0.71) %
20(S)-PPD AUClast/D (ABCG2 rs2231142 GT, mean (SD)): 0.88 (0.83)
20(S)-PPD Cmax/D (ABCG2 rs2231142 GT, mean (SD)): 0.03 (0.04)
Ratio 20(S)-PPD/CK AUClast/D (ABCG2 rs2231142 GT, mean (SD)): 4.13 (5.64) %
Ratio 20(S)-PPD/CK Cmax/D (ABCG2 rs2231142 GT, mean (SD)): 1.45 (2.39) %
20(S)-PPD AUClast/D (ABCG2 rs2231142 TT, mean (SD)): 2.05 (1.51)
20(S)-PPD Cmax/D (ABCG2 rs2231142 TT, mean (SD)): 0.06 (0.04)
Ratio 20(S)-PPD/CK AUClast/D (ABCG2 rs2231142 TT, mean (SD)): 12.95 (15.83) %
Ratio 20(S)-PPD/CK Cmax/D (ABCG2 rs2231142 TT, mean (SD)): 2.56 (3.02) %
20(S)-PPD AUClast/D (ABCG2 rs2231148 AA, mean (SD)): 0.68 (0.31)
20(S)-PPD Cmax/D (ABCG2 rs2231148 AA, mean (SD)): 0.03 (0.01)
Ratio 20(S)-PPD/CK AUClast/D (ABCG2 rs2231148 AA, mean (SD)): 3.01 (2.32) %
Ratio 20(S)-PPD/CK Cmax/D (ABCG2 rs2231148 AA, mean (SD)): 0.84 (0.60) %
20(S)-PPD AUClast/D (ABCG2 rs2231148 AT, mean (SD)): 0.93 (0.97)
20(S)-PPD Cmax/D (ABCG2 rs2231148 AT, mean (SD)): 0.03 (0.04)
Ratio 20(S)-PPD/CK AUClast/D (ABCG2 rs2231148 AT, mean (SD)): 4.06 (6.40) %
Ratio 20(S)-PPD/CK Cmax/D (ABCG2 rs2231148 AT, mean (SD)): 1.42 (2.72) %
20(S)-PPD AUClast/D (ABCG2 rs2231148 TT, mean (SD)): 0.80 (0.80)
20(S)-PPD Cmax/D (ABCG2 rs2231148 TT, mean (SD)): 0.03 (0.02)
Ratio 20(S)-PPD/CK AUClast/D (ABCG2 rs2231148 TT, mean (SD)): 4.75 (7.36) %
Ratio 20(S)-PPD/CK Cmax/D (ABCG2 rs2231148 TT, mean (SD)): 1.11 (1.45) %
20(S)-PPD AUClast/D (ABCG2 rs2725248 AA, mean (SD)): 0.69 (0.78)
20(S)-PPD Cmax/D (ABCG2 rs2725248 AA, mean (SD)): 0.02 (0.03)
Ratio 20(S)-PPD/CK AUClast/D (ABCG2 rs2725248 AA, mean (SD)): 3.94 (7.05) %
Ratio 20(S)-PPD/CK Cmax/D (ABCG2 rs2725248 AA, mean (SD)): 0.92 (1.40) %
20(S)-PPD AUClast/D (ABCG2 rs2725248 CA, mean (SD)): 1.05 (0.79)
20(S)-PPD Cmax/D (ABCG2 rs2725248 CA, mean (SD)): 0.04 (0.03)
Ratio 20(S)-PPD/CK AUClast/D (ABCG2 rs2725248 CA, mean (SD)): 4.84 (5.49) %
Ratio 20(S)-PPD/CK Cmax/D (ABCG2 rs2725248 CA, mean (SD)): 1.53 (2.29) %
20(S)-PPD AUClast/D (ABCG2 rs2725248 CC, mean (SD)): 0.96 (1.03)
20(S)-PPD Cmax/D (ABCG2 rs2725248 CC, mean (SD)): 0.03 (0.03)
Ratio 20(S)-PPD/CK AUClast/D (ABCG2 rs2725248 CC, mean (SD)): 3.24 (3.92) %
